Results reported in ChEMBL document CHEMBL1123881, “Synthesis and antiarrhythmic activity of new 3-[2-(omega-aminoalkoxy)phenoxy]-4-phenyl-3-buten-2-ones and related compounds” (J Med Chem, 1987).
Values after ≈ are worked out from the molar mass of the structure shown.

Legend:
[1] = The compound was tested for acute toxicity when given intraperitoneally in mouse; type: organism-based; settings: in vivo, ip
Summary of the method: (§1)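 Albino CF1 mice of both sexes, 18-20 g, dosed intraperitoneally; survivors observed for 1 week; ten mice per dose. LD50 derived by probit method, confidence limits at p = 0.05.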

Oryctolagus cuniculus = species: Oryctolagus cuniculus; assay: Tested in vitro for antiarrhythmic activity in isolated rabbit atria; type: functional; settings: Heart
Summary of the method: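 Atria from New Zealand rabbits in oxygenated Ringer-Locke at 29 °C, paced with 10-ms, 10-V rectangular pulses at rising frequency to find the maximum driven frequency. This was remeasured before and 10, 15 and 20 min after drug addition. Dose-response curves on the same tissue, repeated 3-5 times. EC values by probit.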

Rattus norvegicus [2] = assay: Antiarrhythmic activity ( protection against CaCl2 induced ventricular fibrillation ) in anesthetized rat administered intravenously; type: functional; settings: Heart, iv
Summary of the method: (§2)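 Sprague-Dawley albino rats, 180-200 g, conscious or urethane-anesthetized (2.8 g/kg sc). Compound given via caudal or portal vein 2 min, or orally 60 min, before rapid iv 8% CaCl2 at 1 mL/kg. Lead II ECG monitored for fibrillation within 10 min. Five to ten rats per dose.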

[3] = The compound was tested for acute toxicity when given intraperitoneally in mouse.; type: organism-based; settings: in vivo, ip; summary of the method: as §1
[4] = The compound was tested for acute toxicity when given intravenously in rat; type: organism-based; settings: in vivo, iv
Summary of the method: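 Sprague-Dawley rats of both sexes, 120-140 g, dosed intravenously; survivors observed for 1 week. LD50 derived by probit method, confidence limits at p = 0.05.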

Canis familiaris [5] = assay: The compound was tested for antiarrhythmic activity in infarcted conscious dog through iv(ear or caudal vein); type: functional; settings: Canis lupus familiaris, Heart
Summary of the method: (§3)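 Beagle dogs of both sexes, 10-14 kg, coronary ligature under pentobarbital (30 mg/kg iv) with artificial ventilation. Next day, dogs without spontaneous arrhythmia get epinephrine 2-10 µg/kg iv (ear vein). Compound then given iv. ECG at 5-180 min, with epinephrine re-challenge at each time. Maximal ectopic beats/min counted before and after each dose, in 2-4 dogs.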

Canis familiaris [6] = assay: Antiarrhythmic activity ( protection against epinephrine induced ventricular fibrillation ) in post infarcted conscious dog administered iv(ear or caudal vein); type: functional; settings: Canis lupus familiaris, Heart
Mus musculus [7] = assay: Antiarrhythmic activity ( protection against aconitine induced initial arrhythmia ) in anesthetized mouse administered perorally; type: functional; settings: Heart, po
Summary of the method: (§4)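 Albino CF1 mice of both sexes, 20-22 g, pentobarbital-anesthetized (60 mg/kg ip), lead II ECG. Dosing iv (caudal vein) 2 min or orally 60 min before aconitine infusion, 8 µg/mL at 0.32 mL/min for 3 min. ECG read every 10 s. Endpoint is time to initial arrhythmia and to ventricular tachycardia. Ten mice per dose; probit analysis.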

Mus musculus [8] = assay: Antiarrhythmic activity ( protection against aconitine induced initial arrhythmia ) in anesthetized mouse administered through iv(ear or caudal vein); type: functional; settings: Heart; summary of the method: as §4
Mus musculus [9] = assay: Antiarrhythmic activity ( protection against aconitine induced ventricular tachycardia) in anesthetized mouse administered perorally; type: functional; settings: Heart, po; summary of the method: as §4
Rattus norvegicus [10] = assay: Activity on heart rate in anesthetized rat when induced through femoral vein (iv), at 5 mg/kg; type: functional
Summary of the method: (§5)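 Heart rate in anesthetized rats, given iv (femoral vein) or into the portal vein. Rate recorded a few seconds before drug administration.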

Rattus norvegicus [11] = assay: The compound was tested for activity on heart rate in anesthetized rat when induced through portal vein (ipv),at 14 mg/kg; type: functional; summary of the method: as §5
Rattus norvegicus [12] = assay: The compound was tested for blood electrolyte K+ in rat serum when induced through femoral vein (iv),at 20 mg/kg; type: functional
Summary of the method: (§6)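 Sprague-Dawley rats of both sexes, 140-150 g. Serum K+ measured by flame photometry 1 h after iv dosing. Five rats per dose.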

Rattus norvegicus [13] = assay: Antiarrhythmic activity ( protection against CaCl2 induced ventricular fibrillation ) in conscious rat administered intravenously; type: functional; settings: Heart, iv; summary of the method: as §2
Rattus norvegicus [14] = assay: Antiarrhythmic activity ( protection against CaCl2 induced ventricular fibrillation ) in conscious rat administered orally (po); type: functional; settings: Heart; summary of the method: as §2
Rattus norvegicus [15] = assay: Antiarrhythmic activity (protection against CaCl2 induced ventricular fibrillation) in anesthetized rat administered through portal vein (ipv); type: functional; settings: Heart; summary of the method: as §2
Mus musculus [16] = assay: Antiarrhythmic activity ( protection against aconitine induced ventricular tachycardia) in anesthetized mouse administered through iv(ear or caudal vein); type: functional; settings: Heart; summary of the method: as §4
Canis familiaris [17] = assay: The compound was tested for antiarrhythmic activity in infarcted conscious dog through iv; type: functional; settings: Canis lupus familiaris, Heart; summary of the method: as §3
Canis familiaris [18] = assay: Antiarrhythmic activity ( protection against epinephrine induced ventricular fibrillation ) in post infarcted conscious dog administered iv.; type: functional; settings: Canis lupus familiaris, Heart
Mus musculus [19] = assay: Antiarrhythmic activity (protection against aconitine induced initial arrhythmia) in anesthetized mouse administered through iv.; type: functional; settings: Heart; summary of the method: as §4
Mus musculus [20] = assay: Antiarrhythmic activity (protection against aconitine induced ventricular tachycardia) in anesthetized mouse administered through iv.; type: functional; settings: Heart; summary of the method: as §4
Rattus norvegicus [21] = assay: The compound was tested for activity on heart rate in anesthetized rat when induced through femoral vein (iv) at a dose of 1 mg/kg; type: functional; summary of the method: as §5
Rattus norvegicus [22] = assay: The compound was tested for blood electrolyte K+ in rat serum when induced through femoral vein (iv) at a dose of 5 mg/kg; type: functional; summary of the method: as §6
Rattus norvegicus [23] = assay: The compound was tested for activity on heart rate in anesthetized rat when induced through portal vein (ipv) at a dose of 2 mg/kg; type: functional; summary of the method: as §5
Mus musculus [24] = species: Mus musculus; assay: (§7) The compound was tested for effective concentration (intradermal injection) that caused local anesthesia in 50% of mice by tail-clip method; type: functional, organism-based
Mus musculus [25] = species: Mus musculus; assay: as §7; type: functional, organism-based; remark: listed apart in the source
Summary of the method: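 Tail-clip test in albino CF1 mice of both sexes, 18-20 g. Intradermal tail injection of 0.1 mL/mouse about 1 cm from the root.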

Mus musculus [26] = assay: Antiarrhythmic activity ( protection against aconitine induced initial arrhythmia ) in anesthetized mouse administered through iv.; type: functional; settings: Heart; summary of the method: as §4
Mus musculus [27] = assay: Antiarrhythmic activity ( protection against aconitine induced ventricular tachycardia) in anesthetized mouse administered through iv.; type: functional; settings: Heart; summary of the method: as §4
Rattus norvegicus [28] = assay: The compound was tested for activity on heart rate in anesthetized rat when induced through femoral vein (iv) at dose of 1 mg/kg; type: functional; summary of the method: as §5
Rattus norvegicus [29] = assay: The compound was tested for activity on heart rate in anesthetized rat when induced through portal vein (ipv) at dose of 1 mg/kg; type: functional; summary of the method: as §5
Rattus norvegicus [30] = assay: The compound was tested for blood electrolyte K+ in rat serum when induced through femoral vein (iv) at dose of 5 mg/kg; type: functional; summary of the method: as §6
Rattus norvegicus [31] = assay: The compound was tested for antiarrhythmic activity ( protection against CaCl2 induced ventricular fibrillation ) in anesthetized rat.; type: functional; settings: Heart; summary of the method: as §2

Row | Compound | LD50 [1] [mg/kg] | EC30 (Oryctolagus cuniculus) [µg/mL] | ED50 (Rattus norvegicus [2]) [mg/kg] | LD50 [3] [mg/kg] | LD50 [4] [mg/kg] | other results
1 | CCN(CC)CCOc1ccccc1OCC(C)O (stereo not drawn) | 187 | 15 (≈ 56.1 µM) | 7.1 |  |  | 
2 | CC(=O)/C(=C\c1ccccc1)Oc1ccccc1OCC(C)N(C)C (stereo not drawn) |  | 2 (≈ 5.89 µM) | 0.9 | 45 |  | 
3 | CC(=O)/C(=C\c1ccccc1)Oc1cc(Cl)ccc1OCCN(C(C)C)C(C)C |  | 2 (≈ 4.81 µM) | 0.62 | 165 |  | 
4 | CC(=O)/C(=C\c1ccccc1)Oc1ccccc1OCCN(C(C)C)C(C)C | 125 | 1 (≈ 2.62 µM) | 0.5 |  | 10.1 | 
5 | CCN(CC)CCOc1ccccc1O/C(=C/c1ccccc1)C(=O)c1ccccc1 | 125 | 2.8 (≈ 6.74 µM) |  |  |  | 
6 | CC(=O)/C(=C\c1ccccc1)Oc1ccc(OCC(C)N(C)C)cc1 (stereo not drawn) |  | 3.5 (≈ 10.3 µM) | 3 | 100 |  | 
7 | CC(=O)/C(=C\c1ccccc1)Oc1ccccc1OCCN1CCCC1 | 45 | 3 (≈ 8.54 µM) | 1 |  |  | 
8 | C=C[C@H]1CN2CC[C@H]1C[C@@H]2[C@@H](O)c1ccnc2ccc(OC)cc12 [QUINIDINE] |  | 3.9 (≈ 12 µM) |  |  |  | ED50 (Canis familiaris [5]): 5.5 mg/kg; ED50 (Canis familiaris [6]): 1 mg/kg; ED50 (Mus musculus [7]): 122 mg/kg; ED50 (Mus musculus [8]): 15.2 mg/kg; ED50 (Mus musculus [9]): 158 mg/kg; Activity (Rattus norvegicus [10]): -30%; Activity (Rattus norvegicus [11]): -36%; Activity (Rattus norvegicus [12]): 3%; ED50 (Rattus norvegicus [13]): 3.2 mg/kg; ED50 (Rattus norvegicus [14]): 47.7 mg/kg; ED50 (Rattus norvegicus [15]): 13.5 mg/kg; ED50 (Mus musculus [16]): 14 mg/kg
9 | CC(=O)/C(=C\c1ccccc1)Oc1ccccc1OCCCN1CCCCC1 |  | 1.6 (≈ 4.22 µM) | 0.2 | 62 | 6.5 | 
10 | CCN(CC)CCOc1ccccc1O/C(=C/c1ccccc1)C(C)=O [ZOCAINONE] |  | 0.7 (≈ 1.98 µM) | 0.46 | 72 | 8.9 | ED50 (Canis familiaris [17]): 2 mg/kg; ED50 (Canis familiaris [18]): 2 mg/kg; ED50 (Mus musculus [7]): 132 mg/kg; ED50 (Mus musculus [9]): 149 mg/kg; ED50 (Mus musculus [19]): 7.5 mg/kg; ED50 (Mus musculus [20]): 11 mg/kg; Activity (Rattus norvegicus [21]): -15%; Activity (Rattus norvegicus [22]): 12%; ED50 (Rattus norvegicus [13]): 0.88 mg/kg; ED50 (Rattus norvegicus [14]): 13.6 mg/kg; ED50 (Rattus norvegicus [15]): 2.3 mg/kg; Activity (Rattus norvegicus [23]): -1%; EC50 (Mus musculus [24]): 0.01 µg/mL (≈ 0.0283 µM)
11 | CCN(CC)CCOc1ccccc1OC(Cc1ccccc1)C(C)=O (stereo not drawn) | 92 | 10 (≈ 28.1 µM) | 0.75 |  | 11.7 | 
12 | C/C=C(/Oc1ccccc1OCCN(CC)CC)C(C)=O |  | 5 (≈ 17.2 µM) | 3 | 80 |  | 
13 | CC(=O)/C(=C\c1ccccc1)Oc1ccccc1OCCCN(C(C)C)C(C)C |  | 0.32 (≈ 0.809 µM) | 0.1 | 60 | 11.4 | 
14 | CCN(CC)CCCOc1ccccc1O/C(=C/c1ccccc1)C(C)=O |  | 0.41 (≈ 1.12 µM) |  | 95 | 11.1 | ED50 (Canis familiaris [17]): 1 mg/kg; ED50 (Canis familiaris [18]): 1 mg/kg; EC50 (Mus musculus [25]): 9.9 ng/mL (≈ 0.0269 µM); ED50 (Mus musculus [7]): 82 mg/kg; ED50 (Mus musculus [26]): 4.3 mg/kg; ED50 (Mus musculus [9]): 83 mg/kg; ED50 (Mus musculus [27]): 4.9 mg/kg; Activity (Rattus norvegicus [28]): -6%; Activity (Rattus norvegicus [29]): 4%; Activity (Rattus norvegicus [30]): -8%; ED50 (Rattus norvegicus [13]): 0.3 mg/kg; ED50 (Rattus norvegicus [14]): 35 mg/kg; ED50 (Rattus norvegicus [15]): 0.6 mg/kg; ED50 (Rattus norvegicus [31]): 0.18 mg/kg
